# Results gathered from unrelated publications.
# Protocols differ between the studies behind these lines.
# Target: Serine/threonine-protein kinase PLK3 (PLK3, Homo sapiens, UniProt Q9H4B4)
SMILES,read-out,technique,concentration,remaining binding [%]
c1cnn2ncc(-c3ccnc(N4CCC45COC5)n3)c2c1,binding,,1 µM,79
O=C(Nc1cccnn1)N1CC(C/C=C/c2cncc(Oc3ccc(C(F)(F)F)cn3)n2)C1,cell-free assay,competition with immobilised ligand,1 µM,80
C[C@@H]1CN(c2ccc3ncc(-c4ccc5[nH]nc(C6CC6)c5c4)n3n2)C[C@H](C)O1,binding,competition with immobilised ligand,50 nM,78
O=C(c1ccc(Nc2nccc(-c3cc4ccccc4s3)n2)cc1)N1CCC(N2CCCC2)CC1,binding,competition with immobilised ligand,1 µM,81
COc1ccnn2ncc(-c3ccnc(N(C)C)n3)c12,binding,,1 µM,75
O=C(Nc1c[nH]nc1C(=O)NC1CCNCC1)c1cc(F)cc(F)c1,binding,competition with immobilised ligand,1 µM,86
C[C@H](c1ccc(F)cc1)N(Cc1cccc(C(=O)O)c1)C(=O)c1cnc2ccccc2c1,cell-free assay,competition with immobilised ligand,1 µM,100
CN(c1nccc(-c2cnn3ncccc23)n1)C1CC1,binding,,1 µM,86
O=C(c1ccc(Nc2ncc(Cl)c(-c3ccc(Cl)s3)n2)cc1)N1CCC(N2CCCC2)CC1,binding,competition with immobilised ligand,1 µM,31
C[C@H](c1ccnc(Nc2nc3ccc(-c4cc(N(C)C)ncn4)cc3[nH]2)c1)N1CCN(C(=O)CC(F)(F)F)CC1,cell-free assay,competition with immobilised ligand,0.1 µM,100
COc1ncc2cc3ccccc3nc2c1C#N,cell-free assay,competition with immobilised ligand,5 µM,69
N#Cc1ccccc1CSc1nnc2c(n1)[nH]c1ccccc12,binding,competition with immobilised ligand,10 µM,100
CN(C)c1ncnc(-c2ccc3nc(Nc4cc(CN5CCN(C(=O)CC(F)(F)F)CC5)ccn4)[nH]c3c2)c1Cl,cell-free assay,competition with immobilised ligand,1 µM,100
F[C@@H]1CCN(c2nccc(-c3cnn4ncccc34)n2)C1,binding,,1 µM,87
CN([C@@H]1CCc2c(CC(=O)O)c3ccccc3n2C1)S(=O)(=O)c1ccc(F)cc1,cell-free assay,competition with immobilised ligand,1 µM,85
CC(C)(C)c1ccc(-c2nc(CBr)nn2-c2cccc(O)c2)cc1,cell-free assay,competition with immobilised ligand,10 µM,98
N[C@@H]1CCN(c2nccc(-c3cnn4ncccc34)n2)C1,binding,,1 µM,100
CS(=O)(=O)c1cc(C2(NC(=O)c3cncc4c3cnn4-c3ccc(F)cc3)CC2)ccn1,cell-free assay,competition with immobilised ligand,1 µM,68
C[C@@H](c1ccc(-n2cnc3c(N)ncnc32)cc1)N1CCc2nn(C)c(Cc3ccccc3)c2C1=O,binding,competition with immobilised ligand,0.1 µM,76
C[C@H]1CCN(c2nccc(-c3cnn4ncccc34)n2)C1,binding,,1 µM,75
O=C(c1ccc(Nc2ncc(Cl)c(-c3cc4ccccc4s3)n2)cc1)N1CCC(N2CCCC2)CC1,binding,competition with immobilised ligand,1 µM,58
C=CC(=O)N1CCC(C(=O)NCC(=O)N2CCN(c3nc(-c4cnc(N)nc4C(F)F)nc(N4CCOCC4)n3)CC2)CC1,binding,competition with immobilised ligand,1 µM,58
CCOCCn1cc(C(=O)Nc2ccc(-n3nc(-c4cccnc4)cc3C(F)(F)F)cn2)ccc1=O,cell-free assay,competition with immobilised ligand,1 µM,84
COc1cnc(Nc2cccc(S(N)(=O)=O)c2)nc1N1CCN(c2ccccc2)C(=O)C1,binding,competition with immobilised ligand,1 µM,63
